The target in series [1] is Adenosine receptor A2a (Rattus norvegicus) (UniProt P30543). The series is described as follows: Binding affinity against adenosine A2A receptor in rat striatal membrane preparations using [3H]CGS-21680 at 30 uM. In kind it is cell membranes. To be noted: Striatum. The essentials: (§1)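 Rat striatal membranes, A2A-selective agonist [3H]CGS21680 at 5 nM. Compounds dissolved in DMSO, diluted into aqueous buffer. Value given as percent inhibition of radioligand binding at the single stated concentration.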

Series [2] has as its target T1, Adenosine receptor A1 (Rattus norvegicus, UniProt P25099).
T1 sequence (P25099 whole entry): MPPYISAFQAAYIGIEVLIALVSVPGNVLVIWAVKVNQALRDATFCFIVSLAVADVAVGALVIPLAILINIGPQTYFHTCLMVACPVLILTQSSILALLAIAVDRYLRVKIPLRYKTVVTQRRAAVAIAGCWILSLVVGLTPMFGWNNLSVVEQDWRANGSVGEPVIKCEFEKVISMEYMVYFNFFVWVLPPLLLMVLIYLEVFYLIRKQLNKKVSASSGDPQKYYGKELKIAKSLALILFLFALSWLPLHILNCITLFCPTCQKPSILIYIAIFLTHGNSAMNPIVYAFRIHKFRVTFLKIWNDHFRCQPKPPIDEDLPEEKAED
Description: Tested for its binding affinity at adenosine A1 receptor in rat brain cortical membrane preparations using [3H]CCPA as a radioligand. In kind it is cell membranes. An outline of the steps: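 Rat brain cortical membranes, A1 agonist radioligand [3H]CCPA at 0.5 nM. Compounds dissolved in DMSO, diluted into aqueous buffer, tested at 5-7 concentrations in triplicate, at least three separate experiments.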

Series [3] has as its target Adenosine receptor A2a (Rattus norvegicus) (UniProt P30543). Description: (§2) Binding affinity against adenosine A2A receptor in rat striatal membrane preparations using [3H]CGS-21680 at 10 uM. In kind it is cell membranes. The settings on record: Striatum. The essentials:
as §1

Series [4] deals with Adenosine receptor A1 (Homo sapiens) (UniProt P30542). Description: Binding affinity against adenosine A1 receptor expressed in CHO cells using [3H]CCPA.
Series [5] concerns the target T2, Adenosine receptor A2a (Rattus norvegicus, UniProt P30543). Description: Binding affinity at adenosine A2A receptor in rat striatal membrane preparations using [3H]CGS-21680 at a 30 uM. In kind it is cell membranes, Striatum.
In series [6] the target is Adenosine receptor A2a (Rattus norvegicus) (UniProt P30543). The series is described as follows: Binding affinity against adenosine A2A receptor in rat striatal membrane preparations at 10 uM. In kind it is cell membranes. To be noted: Striatum. An outline of the steps: as §1
The nature of series [7]: Solubility determined in […]-hydrochloride buffer at pH 7.4. The settings on record: in the assay text read “50 mM” for “50 nM”. In kind it is physicochemical. An outline of the steps: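 10 mM DMSO solution diluted 1:100 into 50 mM TRIS-HCl pH 7.4 (1% DMSO), shaken overnight at room temperature to equilibrium, centrifuged at 1000g, supernatant filtered through cotton. Dilutions analysed by HPLC with UV detection, concentration from calibration curves.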

For series [8], the target named is T3, Adenosine receptor A1 (Rattus norvegicus) (UniProt P25099).
T3 sequence (whole entry): T1 sequence (P25099 whole entry)
Description: Ratio between solubility and Ki for A1 adenosine receptor.

Series [9] deals with Adenosine receptor A2a (Rattus norvegicus) (UniProt P30543). The series is described as follows: Binding affinity against adenosine A2A receptor in rat striatal membrane preparations using [3H]CGS-21680 at 1 uM. To be noted: Striatum. In kind it is cell membranes. The essentials:
as §1

Series [10] shares this target. The series is described as follows: Binding affinity against adenosine A2A receptor in rat striatal membrane preparations at 30 uM. In kind it is cell membranes. To be noted: Striatum. An outline of the steps:
as §1

Series [11] deals with T3, Adenosine receptor A1 (Rattus norvegicus). Description: Binding affinity against adenosine A1 receptor in rat brain cortical membrane preparations using [3H]CCPA at 100 uM. In kind it is cell membranes. An outline of the steps: (§3)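 Rat brain cortical membranes with [3H]CCPA (0.5 nM) as A1 radioligand. Compounds from DMSO stock diluted into aqueous buffer. Value given as percent inhibition of specific radioligand binding at the single stated concentration.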

Series [12] concerns the target T2, Adenosine receptor A2a. The description is as §2. In kind it is cell membranes, Striatum.
Series [13] concerns the target Adenosine receptor A2a (Rattus norvegicus) (UniProt P30543). The series is described as follows: Binding affinity against adenosine A2A receptor in rat striatal membrane preparations using [3H]CGS-21680 at 3 uM. The settings on record: Striatum. In kind it is cell membranes. The essentials: as §1
The target of series [14] is T3, Adenosine receptor A1 (Rattus norvegicus). Description: Binding affinity against adenosine A1 receptor in rat brain cortical membrane preparations using [3H]CCPA. In kind it is cell membranes. The settings on record: concentration not given here. An outline of the steps: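 Rat brain cortical membranes, A1 agonist radioligand [3H]CCPA at 0.5 nM. Compounds dissolved in DMSO, diluted into aqueous buffer, tested at 5-7 concentrations in triplicate, at least three separate experiments. IC50 from nonlinear curve fitting, converted to Ki with Cheng-Prusoff using KD 0.2 nM.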

The target is the same in series [15]. The series is described as follows: Binding affinity against adenosine A1 receptor in rat brain cortical membrane preparations using [3H]CCPA at 30 uM. In kind it is cell membranes. The essentials: as §3

The term inhibition denotes the share of the control response that was lost under treatment. A high value points to strong suppression. What is called Ki is a dissociation constant, usually derived from enzyme kinetics or from competition with a known ligand. A low value points to tighter binding. By solubility is commonly meant how much of the substance goes into solution per volume.

≈ marks a conversion by molar mass, not a printed value.

T2 sequence (P30543 whole entry): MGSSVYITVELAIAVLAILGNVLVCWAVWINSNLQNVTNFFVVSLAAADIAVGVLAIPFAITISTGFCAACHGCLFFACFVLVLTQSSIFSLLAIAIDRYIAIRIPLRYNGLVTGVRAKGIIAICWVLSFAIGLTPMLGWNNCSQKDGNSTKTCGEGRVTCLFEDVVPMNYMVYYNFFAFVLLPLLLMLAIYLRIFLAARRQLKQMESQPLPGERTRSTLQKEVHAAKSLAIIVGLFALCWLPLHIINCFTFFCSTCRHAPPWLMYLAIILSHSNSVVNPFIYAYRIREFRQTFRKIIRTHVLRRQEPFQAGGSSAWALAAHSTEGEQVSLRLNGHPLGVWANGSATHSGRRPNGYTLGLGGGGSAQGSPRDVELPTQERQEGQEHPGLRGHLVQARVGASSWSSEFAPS
Adenosine receptor A2a (Rattus norvegicus), sequence (P30543 whole entry): as above
Adenosine receptor A1 (Homo sapiens), sequence (P30542 whole entry, looked up): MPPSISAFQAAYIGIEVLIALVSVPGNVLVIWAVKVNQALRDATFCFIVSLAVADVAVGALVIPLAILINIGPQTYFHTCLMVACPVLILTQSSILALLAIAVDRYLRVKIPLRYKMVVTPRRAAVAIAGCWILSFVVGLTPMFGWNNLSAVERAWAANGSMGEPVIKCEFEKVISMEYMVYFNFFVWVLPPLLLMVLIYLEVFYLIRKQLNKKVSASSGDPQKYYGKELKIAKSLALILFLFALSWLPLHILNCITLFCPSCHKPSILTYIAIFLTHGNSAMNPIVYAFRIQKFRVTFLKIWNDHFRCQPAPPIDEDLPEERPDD

`Nc1nc(-c2cccnc2)nc2c1c1c(n2-c2ccccc2)CCCC1` yielded an inhibition in series [1] of 44%.
In series [2], `Cc1c(C)n([C@H](C)c2ccccc2)c2nc(-c3ccccn3)nc(N)c12` had a Ki of 2.1 µM. In [1], this compound yielded an inhibition of 43%.
In the case of `Cc1[nH]c2nc(C(C)c3ccccc3)nc(N)c2c1C` (stereo unspecified), in [2], the Ki was 6.84 µM. This compound also registered an inhibition in series [3] of 10%.
Take `C[C@H](c1ccccc1)n1c2ccccc2c2c(N)nc(-c3cccnc3)nc21`: the affinity in [2] corresponds to a Ki of 0.092 µM. The same compound showed an inhibition in series [3] of 47%.
In the case of `Cc1c(C)n([C@H](C)c2ccccc2)c2nc(-c3ccncc3)nc(N)c12`, the values for the Ki in series [4], in series [5] and in series [2] were 0.0088 µM, 1.3 µM and 0.046 µM, respectively.
The compound `Nc1nc(-c2ccncc2)nc2c1c1c(n2-c2ccccc2)CCCC1` gave a Ki in [2] of 0.6 µM. The compound further returned an inhibition in series [6] of 28%.
For the compound `CCC(CO)Nc1nc(-c2ccccc2)nc2c1c(C)c(C)n2C1CCCC1` (stereo unspecified), affinity in series [2] was put at a Ki of 1.24 µM. For the same compound, the concentration in solution in series [7] (solubility) was 13.2 µM (≈ 5 µg/mL). Further, in series [8], the Ratio amounted to 11. This compound also gave an inhibition in [1] of 22%.
Regarding `C[C@@H](c1ccccc1)n1c2ccccc2c2c(N)nc(-c3ccccn3)nc21`, affinity in series [2] was put at a Ki of 0.54 µM. In addition, the concentration in solution in series [7] (solubility) came to 5 µM (≈ 1.83 µg/mL). In series [9], this compound showed an inhibition of 6%. Moreover, the Ratio in series [8] came to 9.
In [2], `Cc1c(C)n([C@H](C)c2ccccc2)c2nc(-c3ccccc3)nc(N[C@@H](C)c3ccccc3)c12` displayed a Ki of 18.3 µM. Further, in series [1], the inhibition amounted to 26%.
In the same order, the values of `Cc1c(C)n([C@H](C)c2ccccc2)c2nc(-c3ccccc3O)nc(N)c12` are 0.24 µM and 46%.
On to `C[C@H](c1ccccc1)n1c2c(c3c(N)nc(-c4cc[n+]([O-])cc4)nc31)CCCC2`, for which affinity in series [2] was put at a Ki of 1.85 µM. This compound returned an inhibition in [10] of 50%.
`Nc1nc(-c2ccccn2)nc2c1c1c(n2-c2ccccc2)CCCC1` gave a Ki in series [2] of 8.9 µM. This compound also returned an inhibition in series [1] of 42%.
As to `Cc1c(C)n([C@H](C)c2ccccc2)c2nc(-c3ccco3)nc(N)c12`, the Ki in series [5] was 0.49 µM; in series [2] it was 0.016 µM.
The like results for `Cc1c(C)n([C@H](C)c2ccccc2)c2nc(-c3cccs3)nc(N)c12` were, in that order, 5.4 µM and 0.019 µM.
On to `Cc1c(C)n([C@H](C)c2ccccc2)c2nc(-c3cnccn3)nc(N)c12`, for which the values for the Ki in series [5] and in series [2] were 6.6 µM and 0.56 µM, respectively.
In the case of `Cc1c(C)n([C@H](C)c2ccccc2)c2nc(-c3cccnc3)nc(N)c12`, the results for the inhibition in series [11] and in [1] were 35% and 3%, respectively.
The compound `C[C@H](c1ccccc1)n1c2c(c3c(N)nc(-c4cccnc4)nc31)CCCC2` gave a Ki in series [2] of 1.3 µM. For the same compound, in series [10], the inhibition came to 46%.
As for `C[C@H](c1ccccc1)n1c2ccccc2c2c(N)nc(-c3ccncc3)nc21`, the Ki in series [2] turned out to be 0.021 µM; in series [12], 1.85 µM. Moreover, the solubility in series [7] stood at 3 µM (≈ 1.1 µg/mL). In [8], the Ratio is 142.
In series [3], `Cc1nc2nc(-c3ccccc3)[nH]c(N[C@H](C)c3ccccc3)c-2c1C` returned an inhibition of 23%.
In the case of `C[C@H](c1ccccc1)n1c2ccccc2c2c(N)nc(-c3cccs3)nc21`, the inhibition in [13] amounted to 32%. Moreover, the Ki in series [2] is 0.036 µM.
In the case of `CCC(CO)Nc1nc(-c2ccc(Cl)cc2)nc2c1c(C)c(C)n2[C@H](C)c1ccccc1` (stereo partly specified), the affinity in series [2] corresponds to a Ki of 2.6 µM. In addition, in series [7], the solubility came to 11.2 µM (≈ 5.03 µg/mL). The Ratio in [8] turned out to be 4. Further, in series [1], the inhibition was found to be 36%.
`Cc1c(C)n([C@H](C)c2ccccc2)c2nc(-c3ccccc3)nc(NCCN)c12` gave a Ki in series [2] of 3.58 µM. Also, the solubility in series [7] is 24.2 µM (≈ 9.33 µg/mL). In addition, the Ratio in series [8] was 7. Moreover, the inhibition in series [1] stood at 2%.
Take `C[C@@H](c1ccccc1)n1c2c(c3c(N)nc(-c4ccncc4)nc31)CCCC2`: the inhibition in [14] was determined as 8%; in [10] it was 2%.
In the case of `Cc1c(C)n([C@H](C)c2ccccc2)c2nc(-c3cc[n+]([O-])cc3)nc(N)c12`, the figures for the Ki in series [5] and in series [2] were 5.9 µM and 0.49 µM, respectively.
Turning to `Cc1c(C)n([C@H](C)c2ccccc2)c2nc(C(C)c3ccccc3)nc(N)c12` (stereo partly specified), the inhibition in [15] was 33%; in series [1], 38%.
In the same order, the values of `COc1ccccc1-c1nc(N)c2c(C)c(C)n([C@H](C)c3ccccc3)c2n1` are 38% and 14%.
`C[C@@H](c1ccccc1)n1c2c(c3c(N)nc(-c4ccccn4)nc31)CCCC2`: in series [2], the Ki turned out to be 12.5 µM. In [10], this compound gave an inhibition of 38%.
As to `Cc1c(C)n([C@H](C)c2ccccc2)c2nc(-c3ccccc3)nc(N)c12`, the Ki in [12] was 3.71 µM.
On to `Cc1c(C)n([C@H](C)c2ccccc2)c2nc(-c3ccccc3)nc(NC3CCCC3)c12`, for which the figures for the inhibition in series [15] and in [1] were 41% and 19%, respectively.

Source of the values: ChEMBL document CHEMBL1133538, “7-Deazaadenines bearing polar substituents: structure-activity relationships of new A(1) and A(3) adenosine receptor antagonists” (J Med Chem, 2000).
